In ChEMBL document CHEMBL1127415 (J Med Chem, 1994):

Experiments:
[1] = target: T1, Type-2 angiotensin II receptor (Rattus norvegicus, UniProt P35351); test: In vitro binding affinity for angiotensin II AT2 receptor in rat midbrain
T1 sequence (P35351 whole entry): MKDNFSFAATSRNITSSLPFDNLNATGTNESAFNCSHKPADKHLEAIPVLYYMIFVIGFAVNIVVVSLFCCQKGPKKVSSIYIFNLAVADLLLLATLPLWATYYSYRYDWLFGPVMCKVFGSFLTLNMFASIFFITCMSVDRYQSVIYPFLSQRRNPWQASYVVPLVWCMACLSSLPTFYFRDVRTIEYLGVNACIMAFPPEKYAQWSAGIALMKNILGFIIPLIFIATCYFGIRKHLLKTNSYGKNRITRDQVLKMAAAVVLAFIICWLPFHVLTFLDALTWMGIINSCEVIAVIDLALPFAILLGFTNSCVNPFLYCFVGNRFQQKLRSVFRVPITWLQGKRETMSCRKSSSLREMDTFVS
Outline: (§1)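 Radioligand binding IC50 values. AT1 was measured on rabbit aortic receptor preparations and AT2 on rat midbrain receptor preparations.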

Rattus norvegicus [2] = test: The duration of action for the % peak inhibition of angiotensin II pressor response for dose of 0.1 mg/kg intravenous administration in conscious rats.; format: functional
Outline: (§2)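 Conscious normotensive rats received antagonists as potassium salts, iv or po. Pressor responses to exogenous AII were measured repeatedly after dosing and reported as % peak inhibition (mean ± SE) and duration of action in h. Methoxamine pressor response served as a specificity check.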

Rattus norvegicus [3] = test: The duration of action for the % peak inhibition of angiotensin II pressor response for dose of 0.1 mg/kg perol administration in conscious rats.; format: functional; outline: as §2
Rattus norvegicus [4] = test: The compound was evaluated for the % peak inhibition of angiotensin II pressor response for dose of 0.1 mg/kg intravenous administration in conscious rats.; format: functional; outline: as §2
Rattus norvegicus [5] = test: The compound was evaluated for the % peak inhibition of angiotensin II pressor response for dose of 0.1 mg/kg perol administration in conscious rats.; format: functional; outline: as §2
Rattus norvegicus [6] = test: The compound was evaluated for the ED50 for inhibition of A II pressor response in rat for peroral administration.
Rattus norvegicus [7] = test: The compound was evaluated for the ED50 for inhibition of A II pressor response in rat for intravenous administration
[8] = target: T2, Type-1 angiotensin II receptor (Oryctolagus cuniculus, UniProt P34976); test: In vitro binding affinity for angiotensin II AT1 receptor in rabbit aorta; format: tissue-based; outline: as §1
T2 sequence (P34976 whole entry): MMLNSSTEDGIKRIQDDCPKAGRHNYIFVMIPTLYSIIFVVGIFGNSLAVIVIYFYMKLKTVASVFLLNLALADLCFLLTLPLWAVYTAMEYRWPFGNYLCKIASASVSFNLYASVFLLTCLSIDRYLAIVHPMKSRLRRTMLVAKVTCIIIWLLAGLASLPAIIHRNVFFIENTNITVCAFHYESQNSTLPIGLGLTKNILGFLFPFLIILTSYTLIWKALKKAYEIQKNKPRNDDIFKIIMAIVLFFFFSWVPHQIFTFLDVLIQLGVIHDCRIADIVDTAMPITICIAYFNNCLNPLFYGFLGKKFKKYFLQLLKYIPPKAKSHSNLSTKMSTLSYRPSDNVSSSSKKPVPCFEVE

Rattus norvegicus [9] = test: The duration of action for the % peak inhibition of angiotensin II pressor response for dose of 1.0 mg/kg intravenous administration in conscious rats.; format: functional; outline: as §2
Rattus norvegicus [10] = test: The compound was evaluated for the % peak inhibition of angiotensin II pressor response for dose of 1.0 mg/kg intravenous administration in conscious rats.; format: functional; outline: as §2
Rattus norvegicus [11] = test: The duration of action for the % peak inhibition of angiotensin II pressor response for dose of 0.3 mg/kg peroral administration in conscious rats.; format: functional; settings: route oral; outline: as §2
Rattus norvegicus [12] = test: The compound was evaluated for the % peak inhibition of angiotensin II pressor response for dose of 0.3 mg/kg peroral administration in conscious rats.; format: functional; settings: route oral; outline: as §2
Rattus norvegicus [13] = test: The duration of action for the % peak inhibition of angiotensin II pressor response for dose of 1.0 mg/kg peroral administration in conscious rats.; format: functional; settings: route oral; outline: as §2
Rattus norvegicus [14] = test: The compound was evaluated for the % peak inhibition of angiotensin II pressor response for dose of 0.1 mg/kg peroral administration in conscious rats.; format: functional; settings: route oral; outline: as §2
Rattus norvegicus [15] = test: The compound was evaluated for the % peak inhibition of angiotensin II pressor response for dose of 1.0 mg/kg peroral administration in conscious rats.; format: functional; settings: route oral; outline: as §2
[16] = Ratio of the of A II pressor responses in dog, p.o./i.v.; format: functional
Outline: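 Conscious normotensive mongrel dogs with an arterial catheter for continuous mean arterial pressure and vein catheters for dosing. Patency checked with norepinephrine 1.6 μg/kg iv. AII 0.1 μg/kg iv boluses given at –45, –30 and –15 min. Antagonist given iv or by oral gavage at 0 min, then AII rechallenged repeatedly to 6 h (24 h if needed). Ratio is oral ED50 divided by iv ED50.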

[17] = Ratio of the of A II pressor responses in rat, p.o./i.v.; format: functional
Outline: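 Conscious normotensive rats; potassium salt given iv or orally; inhibition of the pressor response to exogenous iv AII followed over time. Ratio is oral ED50 divided by iv ED50.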

[18] = Ratio of the of A II pressor responses in rhesus monkey, p.o./i.v.; format: functional
Outline: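 Sodium/volume-depleted rhesus monkeys dosed iv or orally; inhibition of the AII pressor response tracked over time. Ratio is oral ED50 divided by iv ED50.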

[19] = target: T3, Angiotensin II receptor (Rattus norvegicus) (UniProt P29089+P25095+P35351)
T3 sequence (P25095 whole entry, looked up, one chain of several): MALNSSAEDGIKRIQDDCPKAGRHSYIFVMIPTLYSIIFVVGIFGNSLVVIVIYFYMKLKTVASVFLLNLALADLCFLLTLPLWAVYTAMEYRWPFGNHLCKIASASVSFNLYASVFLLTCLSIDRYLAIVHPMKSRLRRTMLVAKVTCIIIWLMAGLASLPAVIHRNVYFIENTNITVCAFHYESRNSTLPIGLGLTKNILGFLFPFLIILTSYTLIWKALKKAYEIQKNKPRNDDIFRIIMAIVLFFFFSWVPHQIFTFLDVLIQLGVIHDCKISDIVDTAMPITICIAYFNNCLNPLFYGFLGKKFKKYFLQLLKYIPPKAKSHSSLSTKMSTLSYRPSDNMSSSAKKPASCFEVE
T3 sequence (P29089 whole entry, looked up, one chain of several): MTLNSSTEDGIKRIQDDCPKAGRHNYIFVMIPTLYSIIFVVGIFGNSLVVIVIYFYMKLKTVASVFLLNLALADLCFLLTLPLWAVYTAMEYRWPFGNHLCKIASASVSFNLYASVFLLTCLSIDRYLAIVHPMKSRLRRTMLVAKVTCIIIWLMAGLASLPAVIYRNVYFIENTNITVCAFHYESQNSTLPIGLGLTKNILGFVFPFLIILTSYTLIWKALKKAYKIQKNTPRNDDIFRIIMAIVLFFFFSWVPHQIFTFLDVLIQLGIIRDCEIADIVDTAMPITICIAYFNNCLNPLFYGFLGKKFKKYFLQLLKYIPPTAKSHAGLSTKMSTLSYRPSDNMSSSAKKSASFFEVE

[20] = target: T3, Angiotensin II receptor (Rattus norvegicus); remark: listed apart in the source
[21] = target: T3, Angiotensin II receptor (Rattus norvegicus); remark: listed apart in the source
Canis familiaris [22] = test: The compound was evaluated for the ED50 for inhibition of A II pressor response in dogs for peroral administration.
Rattus norvegicus [23] = test: The compound was evaluated for the ED50 for inhibition of A II pressor response in rats for intravenous administration
Canis familiaris [24] = test: The compound was evaluated for the ED50 for inhibition of A II pressor response in dogs for intravenous administration
Macaca mulatta [25] = test: The compound was evaluated for the ED50 for inhibition of A II pressor response in rhesus monkeys for peroral administration.
Macaca mulatta [26] = test: The compound was evaluated for the ED50 for inhibition of A II pressor response in rhesus monkeys for intravenous administration
Macaca mulatta [27] = test: The duration of action for the % peak inhibition of A II pressor response for dose of 0.1 mg/kg peroral administration in rhesus monkeys.; settings: route oral
Rattus norvegicus [28] = test: The duration of action for the % peak inhibition of angiotensin II pressor response for dose of 0.03 mg/kg intravenous administration in conscious rats.

Compound: CCc1nc2c(C)cc(C)nc2n1Cc1ccc(-c2ccccc2-c2nn[nH]n2)cc1 [L-158809]
- IC50 [1]: 50 µM
- Duration (Rattus norvegicus [2]): >6 h
- Duration (Rattus norvegicus [3]): >6 h
- inhibition in vivo at 0.1 mg/kg (Rattus norvegicus [4]): 85%
- inhibition in vivo at 0.1 mg/kg (Rattus norvegicus [5]): 75%
- ED50 (Rattus norvegicus [6]): 0.023 mg/kg
- ED50 (Rattus norvegicus [7]): 0.029 mg/kg

Compound: CCCCc1nc(Cl)c(CO)n1Cc1ccc(-c2ccccc2-c2nnn[nH]2)cc1 [LOSARTAN]
- ED50 (Rattus norvegicus [6]): 0.66 mg/kg
- ED50 (Rattus norvegicus [7]): 0.28 mg/kg

Compound: CCc1nc2c(C)cc(C)nc2n1Cc1ccc(-c2ccccc2S(=O)(=O)NC(C)=O)cc1
- IC50 [1]: > 10 µM
- IC50 [8]: 0.0022 µM
- Duration (Rattus norvegicus [9]): 3.5 h
- inhibition in vivo at 1 mg/kg (Rattus norvegicus [10]): 100%

Compound: CCc1nc2c(C)cc(C)nc2n1Cc1ccc(-c2ccccc2S(=O)(=O)NC(=O)C2CC2)cc1
- IC50 [1]: 2.4 µM
- IC50 [8]: 0.00068 µM
- Duration (Rattus norvegicus [11]): >6 h
- Duration (Rattus norvegicus [2]): >6 h
- inhibition in vivo at 0.1 mg/kg (Rattus norvegicus [4]): 95%
- inhibition in vivo at 0.3 mg/kg (Rattus norvegicus [12]): 99%

Compound: CCCCc1nc(Cl)c(C(=O)O)n1Cc1ccc(-c2ccccc2-c2nn[nH]n2)cc1 [CARBOXYLIC ACID METABOLITE]
- IC50 [1]: 50 µM

Compound: CCc1nc2c(C)cc(C)nc2n1Cc1ccc(-c2ccccc2S(=O)(=O)NC(=O)c2ccccc2)cc1
- IC50 [1]: 2.9 µM
- IC50 [8]: 0.0002 µM
- Duration (Rattus norvegicus [13]): >6 h
- Duration (Rattus norvegicus [2]): 6 h
- inhibition in vivo at 0.1 mg/kg (Rattus norvegicus [4]): 94%
- inhibition in vivo at 0.1 mg/kg (Rattus norvegicus [14]): 64%
- inhibition in vivo at 1 mg/kg (Rattus norvegicus [15]): 99%
- Ratio [16]: 2
- Ratio [17]: 5
- Ratio [18]: 3
- Duration [19]: 4 h
- Duration [20]: > 5 h
- Duration [21]: > 5 h
- ED50 (Canis familiaris [22]): 0.035 mg/kg
- ED50 (Rattus norvegicus [23]): 0.014 mg/kg
- ED50 (Canis familiaris [24]): 0.017 mg/kg
- ED50 (Macaca mulatta [25]): 0.1 mg/kg
- ED50 (Macaca mulatta [26]): 0.036 mg/kg
- Duration (Macaca mulatta [27]): ~3 h
- Duration (Rattus norvegicus [28]): 6 h

Compound: CCc1nc2c(C)cc(C)nc2n1Cc1ccc(-c2ccccc2S(=O)(=O)NC(=O)C(C)C)cc1
- IC50 [1]: 1.8 µM
- IC50 [8]: 0.00021 µM
- Duration (Rattus norvegicus [2]): 5 h
- inhibition in vivo at 0.1 mg/kg (Rattus norvegicus [4]): 100%

Compound: CCCC(=O)NS(=O)(=O)c1ccccc1-c1ccc(Cn2c(CC)nc3c(C)cc(C)nc32)cc1
- IC50 [1]: 3.6 µM
- IC50 [8]: 0.00027 µM
- Duration (Rattus norvegicus [9]): >6 h
- inhibition in vivo at 1 mg/kg (Rattus norvegicus [10]): 99%
